Experimental data published in PMC4500736 (Journal of neuroscience methods, 2015).
Where no end group is shown, it is not given here.

How the values were obtained:
[1] = dissolved in 0.9% sterile saline; cited from earlier work
normal F344 rats = type: in vivo, rat; conditions: 300 μg intranasal 5 days a week for 3 weeks, p < 0.05
Procedure, shortened: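 Normal F344 rats under light isoflurane (~1.0–3.0% with […]), supine. Striatum and SN harvested as 2 mm sections, frozen −80 °C. DA, DOPAC, HVA by HPLC-EC (ng/g wet tissue); turnover ratios; one-way ANOVA, Bonferroni.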

[2] = system: unilateral 6-OHDA lesioned F344 rats; experiment: TH+ fiber density in the SNpr of 6-OHDA lesioned rats; type: in vivo, rat; conditions: mean ± SEM
Procedure, shortened: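 Unilateral 3-site striatal 6-OHDA lesion (right hemisphere). Intranasal test compound 300 μg or vehicle daily for 7 days pre-lesion, ~60 min before infusion, then 35 ± 3 days. Midbrain fixed in 4% paraformaldehyde for 24 h, then 15 & 30% sucrose; 30 μm coronal sections. Ipsilateral SNpr TH+ immunoreactive area measured at −5.24, −5.60 and −5.96 mm from bregma. Two-tailed unpaired t-test.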

[3] = system: unilateral 6-OHDA lesioned F344 rats; experiment: d-amphetamine-induced rotation in 6-OHDA-lesioned rats; type: in vivo, rat; conditions: animals taken out to 6 weeks (data not shown), n = 3 DNSP-11, n = 2 vehicle
[4] = system: unilateral 6-OHDA lesioned F344 rats; experiment: DA and DA metabolite levels; type: in vivo, rat; conditions: 5 weeks post 6-OHDA, 300 μg intranasal daily, p < 0.01

In the case of “PPEAPAEDRSL-NH2 [DNSP-11, Dopamine neuron stimulating peptide-11]”, the “stability in 0.9% sterile saline” value [1] is given as “stable”, the “increase in DA turnover in the SN compared to vehicle” value (normal F344 rats) is given as 34% and the “increase in DA turnover in the striatum compared to vehicle” value (normal F344 rats) is given as 25%. For the same substance, the “Fiber Density for the Lesioned SNpr, Rostral” value ([2]; n = 6, vehicle 0.20 ± 0.03) was 0.26 ± 0.09, the “Fiber Density for the Lesioned SNpr, Middle” value ([2]; n = 6, vehicle 0.22 ± 0.07) was 0.41 ± 0.20 and the “Fiber Density for the Lesioned SNpr, Caudal” value ([2]; n = 6, vehicle 1.10 ± 0.67) was 0.91 ± 0.41. For the same substance, the “reduction in d-amphetamine-induced rotations compared to vehicle” value [3] was 21% and the “reduction in DA turnover in the ipsilateral side to the lesion compared to vehicle” value [4] was 39%.
